The list is not random: actives were taken first. Their share in the collection is about 4.3%.
OX1R antag-1 = blocks the human orexin 1 receptor | O43613 | CHO/OX1R cells, Fluo-8 calcium fluorescence, orexin A | inhibition, % at 5 µM | 330,000 tested, 0.43% active | AID 434989;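 active = inhibition above its plate's threshold, mean inhibition of all tested compounds on the plate plus 3 SD, cut at about 37% in these data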;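 also: 0% = orexin A challenge wells and 100% = SB-334867-A antagonist wells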
TAAR1 ag = agonists of human TAAR1. Q96RJ0. CHO RD-HGA16 TAAR1, Fluo-8 calcium fluorescence; vehicle wells 0%, saturating PEA agonist 100%. activation, % at 3 µM. 360,000 tested, 0.99% active. AID 624467;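 active = activation above the mean activation of all test compounds in the run plus 3 SD, cut at about 38% in these data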
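Assay system: CHO-derived RD-HGA16 cells with stable Gα16 and human TAAR1; timing: 17-24 h seeding, 75 min 37 °C dye, 30 min RT; read-out: % activation from peak over basal fluorescence ratio, DMSO-to-PEA scaled; measured by: kinetic Fluo-8 calcium fluorescence; benchmarks: low control DMSO, high control PEA (EC100); doses: 3 µM single concentration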
GalR3 antagonist = human GalR3 antagonism; HEK293 GalR3-CNG cAMP membrane potential fluorescence; galR3 body fused to GalR1 C-terminus; 360,000 tested, 0.44% active; O60755; inhibition, % at 3 µM; AID 651719;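 active = inhibition above the screen-wide average plus 3 SD, cut at about 13% in these data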;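 also: forskolin and galanin both at EC90 stimulate the cells; cAMP rise reported by CNG channel membrane potential dye signal; 0% = forskolin plus galanin with DMSO and 100% = forskolin alone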
Target sequence (O60755 1-299 limits assumed): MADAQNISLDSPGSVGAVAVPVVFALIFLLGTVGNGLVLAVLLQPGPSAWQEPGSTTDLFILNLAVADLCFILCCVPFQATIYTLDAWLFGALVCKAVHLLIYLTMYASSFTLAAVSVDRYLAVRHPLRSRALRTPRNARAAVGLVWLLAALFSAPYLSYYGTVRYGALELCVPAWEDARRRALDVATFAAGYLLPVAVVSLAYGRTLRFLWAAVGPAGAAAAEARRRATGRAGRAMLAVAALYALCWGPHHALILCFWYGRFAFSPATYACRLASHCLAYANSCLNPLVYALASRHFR
OX1R antag-2 = antagonists of human orexin 1 receptor (OX1R) | inhibition, % at 6.6 µM | 330,000 tested, 1.8% active | AID 485270 | OX1R-expressing cells, FRET antagonist read-out | O43613; in the data active = inhibition mostly above about 38%, no sharp cut-off; inactive = mostly below about 40%;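 also: 0% = agonist challenge alone and 100% = reference antagonist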
CHO parental Ca = counter-screen: ATP calcium response change in parental CHO cells; parental CHO-K1, ATP-induced calcium, Fluo-8 fluorescence; inhibition, % at 5.6 µM; 330,000 tested, 0.63% active; AID 463079;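 active = inhibition above that plate's mean sample inhibition plus 3 SD, cut at about 26% in these data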;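 also: 0% = ATP-challenged DMSO wells and 100% = DMSO wells without ATP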
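Material: parental CHO cells / Compound: single nominal dose of 5.6 µM per compound / Signal: Fluo-8 fluorescence / Replicates: singlicate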
TAAR1 antag = human TAAR1 antagonism | 360,000 tested, 1.5% active | inhibition, % at 3 µM | Q96RJ0 | CHO RD-HGA16 TAAR1, Fluo-8 calcium fluorescence, antagonist;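 active = inhibition above a per-plate cutoff, the mean inhibition of test compounds on that plate plus 3 SD, cut at about 49% in these data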;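 also: 0% = DMSO plus EC80 beta-PEA response and 100% = DMSO alone without agonist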
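Test system: hTAAR1-expressing CHO RD-HGA16 cells, Gα16-coupled; Probe or stimulus: EC80 β-phenethylamine stimulus; Compound dosing: single nominal final test compound concentration of 3 µM; Timing: 140 s kinetic read after compound, 140 s after agonist; Signal: Fluo-8 calcium-sensitive fluorescence; Measure: % inhibition of agonist calcium response; Controls: DMSO and EC80 PEA controls.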
* marks the source's active call; other numbers are inactive results; nt = not tested or not shown.

SMILES	OX1R antag-1	TAAR1 ag	GalR3 antagonist	OX1R antag-2	CHO parental Ca	TAAR1 antag
O=C(CSc1ccc([N+](=O)[O-])cc1)Nc1cccc(S(=O)(=O)Nc2ccccc2F)c1	31.6	11.7	-4.3	23.4	46.4*	39.0
Cc1cccc(C(=O)N2CCN(c3ccc([N+](=O)[O-])c(N4CCOCC4)c3)CC2)c1	-60.5	1.9	-7.2	75.1*	-10.5	14.3
COc1cccc(Cn2cccc(NC(=O)Nc3ccc(C#N)cc3)c2=O)c1	52.4*	7.7	-0.3	31.9	47.3*	53.4*
Cc1ccc(C)c(NC(=O)CN(C)C(=O)Cc2coc3cc(C)c(C)cc23)c1	-14.8	nt	nt	22.6	-11.6	nt
O=c1c2ccc([N+](=O)[O-])cc2ncn1CCOc1ccc(Cl)cc1	-6.2	20.8	-4.8	30.8	-13.7	63.5*
COc1ccc(OC)c(NC(=O)COC(=O)CCNc2ccccc2OC)c1	-4.2	-0.3	0.3	54.7*	-14.1	-16.9
COc1ccc(OC)c(/C=N/NC(=O)c2cc3c(OC)c(OC)ccc3[nH]2)c1	-21.2	12.1	-4.6	29.2	-11.1	40.6
CN(c1cccnc1)c1ccc(NC(=O)Cc2c[nH]c3ccccc23)cc1-c1cccnc1F	nt	2.0	-6.6	nt	nt	-13.1
CCCN1CNC(=S)N(Cc2ccccc2)C1	0.2	-0.1	-4.4	13.2	-0.5	3.4
O=c1/c(=C/c2ccccn2)sc2nc3ccccc3n12	-9.3	3.5	-1.1	13.4	1.2	2.1
O=C(Nc1ccc(S(=O)(=O)N2CCCCC2)cc1)c1ccncc1	-1.9	10.7	-1.5	15.6	-1.2	-0.5
CCN=C1NC(c2ccc(F)cc2)C(C(=O)OC)=C(C)N1Cc1ccccc1C(F)(F)F (stereo not drawn)	nt	14.5	-9.6	nt	nt	-9.1
CC(=O)c1ccc(N2CCN(c3ccccc3O)CC2)c([N+](=O)[O-])c1	63.5*	15.7	-10.5	79.3*	44.0*	50.9*
CCc1ccc(N2C=C(C(=O)OC)C(c3ccc(OC)cc3)C(C#N)=C2N)cc1 (stereo not drawn)	nt	-0.8	-7.7	nt	nt	59.1*
O=C1CC(Nc2ccc(N3CCOCC3)cc2)C(=O)N1c1ccccc1 (stereo not drawn)	-12.6	nt	nt	47.9	8.1	nt
O=C(COc1ccc(C(=O)c2ccc(F)cc2)cc1)Nc1cccc(S(=O)(=O)N2CCOCC2)c1	17.8	12.0	-6.5	14.6	9.6	61.7*
O=C1Nc2ccc(Br)cc2C1(O)c1ccccc1 (stereo not drawn)	-6.9	15.2	-11.9	-2.7	-10.7	-16.3
COc1ccc(-c2cc(C(=O)NCCc3ccc(S(N)(=O)=O)cc3)c3ccccc3n2)cc1	5.9	7.6	-1.6	22.9	-1.0	53.7*
COC(=O)CCC(=O)OC1(C)C(=O)C=C2C=C(C3CC3)N(Cc3ccccc3)C=C2C1=O (stereo not drawn)	-21.7	7.0	-2.4	75.8*	-3.1	5.0
CN(CC(=O)NCc1cccs1)S(=O)(=O)c1cccc2nsnc12	-10.6	5.6	-0.3	50.8*	-1.2	-5.2
O=C(Nc1nnc(-c2ccccc2)o1)c1nc2ccccc2s1	6.0	154.4*	7.6	6.2	27.8*	42.4
COc1ccc(CN(C)CCCn2cnc3c(SC)ncnc32)cc1OC	nt	1.9	-7.3	nt	nt	-14.1
CCCCNC(=O)N1CCN(Cc2ccc(F)cc2)CC1	-5.4	8.9	0.1	5.1	-7.1	-1.6
CCOC(=O)c1ccc(NC(=O)CSc2nc(=O)n(CCN3CCOCC3)c3c2CCC3)cc1	-28.0	-1.8	-6.4	13.7	-54.4	-15.4
COc1ccc(N(CC(=O)NC(C)(C)C)C(=O)CCC(=O)Nc2nccs2)c(OC)c1	-27.0	3.4	-7.9	10.0	-22.6	-9.6
Cc1ccc(NC(=O)C2COc3ccccc3O2)cc1S(=O)(=O)N1CCCCC1 (stereo not drawn)	-6.0	7.4	-5.5	9.5	-5.1	14.0
O=C(Nc1ccccc1Cl)N1CCCN(c2nc(-c3ccccc3)ns2)CC1	15.0	-0.2	-5.1	74.1*	0.6	-15.6
Cc1cc(C)cc(NS(=O)(=O)c2cnc(Cl)c(Cl)c2)c1	52.5*	2.2	0.3	30.1	94.7*	1.3
CCOC(=O)c1c(C)[nH]c(C(=O)COC(=O)C2CC2)c1C	nt	1.8	-1.8	nt	nt	-1.5

From PubChem BioAssay
